Structures can show the parent of a compound that is named as a salt. Active and inactive are the calls of the source. The rule behind the calls is not given here.
Legend:
Aminopeptidase N = Aminopeptidase N (Homo sapiens, UniProt P15144); assay: Inhibition of human aminopeptidase N by Dixon plot analysis
Cytosol aminopeptidase = target: T1, Cytosol aminopeptidase (Bos taurus, UniProt P00727); assay: Inhibition of bovine lens cytosolic leucine aminopeptidase by Dixon plot analysis; parameters: species or system Lens of camera-type eye
T1 sequence (P00727 whole entry): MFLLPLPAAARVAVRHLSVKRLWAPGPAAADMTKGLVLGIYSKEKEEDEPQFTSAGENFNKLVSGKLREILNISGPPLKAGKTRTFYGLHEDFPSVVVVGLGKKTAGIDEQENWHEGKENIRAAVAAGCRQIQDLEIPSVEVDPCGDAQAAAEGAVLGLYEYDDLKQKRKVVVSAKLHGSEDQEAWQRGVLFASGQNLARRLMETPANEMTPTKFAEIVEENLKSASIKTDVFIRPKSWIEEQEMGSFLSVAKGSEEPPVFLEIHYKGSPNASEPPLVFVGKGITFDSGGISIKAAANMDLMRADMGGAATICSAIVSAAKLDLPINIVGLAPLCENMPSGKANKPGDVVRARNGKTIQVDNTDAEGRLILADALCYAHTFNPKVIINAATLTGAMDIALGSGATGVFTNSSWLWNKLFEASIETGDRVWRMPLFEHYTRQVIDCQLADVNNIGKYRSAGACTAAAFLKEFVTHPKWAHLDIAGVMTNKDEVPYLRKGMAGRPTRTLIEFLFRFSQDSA
In short: (§1)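 Compounds tested as racemates; IC50 obtained from Dixon plots, with substrate set at the Km of each enzyme.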

[1] = target: T2, Leukotriene A-4 hydrolase (Homo sapiens, UniProt P09960); assay: Inhibition of aminopeptidase activity of human leukotriene A4 hydrolase by Dixon plot analysis; in short: as §1
T2 sequence (P09960 whole entry): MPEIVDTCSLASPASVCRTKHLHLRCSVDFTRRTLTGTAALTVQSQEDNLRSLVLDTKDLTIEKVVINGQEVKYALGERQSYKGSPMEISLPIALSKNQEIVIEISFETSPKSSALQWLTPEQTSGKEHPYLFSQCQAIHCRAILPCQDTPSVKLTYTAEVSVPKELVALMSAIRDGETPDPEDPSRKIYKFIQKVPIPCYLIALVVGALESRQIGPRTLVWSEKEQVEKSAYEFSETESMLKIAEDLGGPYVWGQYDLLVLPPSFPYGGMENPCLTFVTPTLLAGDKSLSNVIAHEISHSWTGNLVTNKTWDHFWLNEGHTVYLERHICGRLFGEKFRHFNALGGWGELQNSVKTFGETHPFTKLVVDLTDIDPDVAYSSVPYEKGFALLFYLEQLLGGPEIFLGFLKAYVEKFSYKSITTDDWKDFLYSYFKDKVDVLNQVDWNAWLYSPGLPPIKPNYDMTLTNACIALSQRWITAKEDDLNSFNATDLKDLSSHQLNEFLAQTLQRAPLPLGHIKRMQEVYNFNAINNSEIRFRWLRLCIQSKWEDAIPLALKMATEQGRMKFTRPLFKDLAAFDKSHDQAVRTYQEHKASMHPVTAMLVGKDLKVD

[2] = Inhibition of Aeromonas proteolytica aminopeptidase by Dixon plot analysis; parameters: species or system Vibrio proteolyticus; in short: as §1
[3] = target: T3, Aminopeptidase N (Sus scrofa) (UniProt P15145); assay: Inhibition of porcine kidney aminopeptidase N at 2 uM after 8 hrs
T3 sequence (whole entry): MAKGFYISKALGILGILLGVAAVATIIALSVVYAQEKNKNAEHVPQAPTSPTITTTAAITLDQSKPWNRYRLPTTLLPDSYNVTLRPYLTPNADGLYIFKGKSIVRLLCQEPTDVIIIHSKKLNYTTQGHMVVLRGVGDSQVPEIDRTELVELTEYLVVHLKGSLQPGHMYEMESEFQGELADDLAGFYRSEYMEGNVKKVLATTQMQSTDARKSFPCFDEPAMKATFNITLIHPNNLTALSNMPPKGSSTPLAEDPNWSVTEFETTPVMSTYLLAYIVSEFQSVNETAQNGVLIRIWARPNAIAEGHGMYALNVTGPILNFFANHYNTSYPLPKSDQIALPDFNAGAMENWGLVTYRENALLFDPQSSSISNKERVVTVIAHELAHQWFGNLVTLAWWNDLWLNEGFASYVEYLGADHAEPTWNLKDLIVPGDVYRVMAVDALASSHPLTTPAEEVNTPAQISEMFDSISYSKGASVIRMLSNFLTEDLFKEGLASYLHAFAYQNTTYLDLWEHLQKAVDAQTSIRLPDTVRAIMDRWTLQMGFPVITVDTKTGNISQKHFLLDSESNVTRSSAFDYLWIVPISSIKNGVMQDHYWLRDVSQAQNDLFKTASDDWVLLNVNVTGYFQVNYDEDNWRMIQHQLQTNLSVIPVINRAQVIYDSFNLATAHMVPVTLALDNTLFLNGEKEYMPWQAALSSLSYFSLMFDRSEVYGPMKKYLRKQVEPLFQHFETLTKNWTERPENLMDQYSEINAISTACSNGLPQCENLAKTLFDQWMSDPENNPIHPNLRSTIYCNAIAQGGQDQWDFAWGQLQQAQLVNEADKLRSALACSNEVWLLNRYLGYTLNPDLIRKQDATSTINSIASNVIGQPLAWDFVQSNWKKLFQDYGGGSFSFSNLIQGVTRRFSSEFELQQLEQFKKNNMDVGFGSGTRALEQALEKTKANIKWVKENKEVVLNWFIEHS
In short: (§2)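 Porcine kidney APN (3 milliunits, added to start the reaction) in 20 mM Tris-HCl pH 7.5 at 25 °C; substrate leucine-para-nitroanilide 0.2 mM; para-nitroaniline release followed at 405 nm for up to 10 h; inhibitor at 2 µM; velocities compared with a no-inhibitor control.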

[4] = Chemical stability of the compound; format: physicochemical
[5] = target: T3, Aminopeptidase N (Sus scrofa); assay: Inhibition of porcine kidney aminopeptidase N at 2 uM after 1 hr; in short: as §2

Sequence of Aminopeptidase N (P15144 whole entry): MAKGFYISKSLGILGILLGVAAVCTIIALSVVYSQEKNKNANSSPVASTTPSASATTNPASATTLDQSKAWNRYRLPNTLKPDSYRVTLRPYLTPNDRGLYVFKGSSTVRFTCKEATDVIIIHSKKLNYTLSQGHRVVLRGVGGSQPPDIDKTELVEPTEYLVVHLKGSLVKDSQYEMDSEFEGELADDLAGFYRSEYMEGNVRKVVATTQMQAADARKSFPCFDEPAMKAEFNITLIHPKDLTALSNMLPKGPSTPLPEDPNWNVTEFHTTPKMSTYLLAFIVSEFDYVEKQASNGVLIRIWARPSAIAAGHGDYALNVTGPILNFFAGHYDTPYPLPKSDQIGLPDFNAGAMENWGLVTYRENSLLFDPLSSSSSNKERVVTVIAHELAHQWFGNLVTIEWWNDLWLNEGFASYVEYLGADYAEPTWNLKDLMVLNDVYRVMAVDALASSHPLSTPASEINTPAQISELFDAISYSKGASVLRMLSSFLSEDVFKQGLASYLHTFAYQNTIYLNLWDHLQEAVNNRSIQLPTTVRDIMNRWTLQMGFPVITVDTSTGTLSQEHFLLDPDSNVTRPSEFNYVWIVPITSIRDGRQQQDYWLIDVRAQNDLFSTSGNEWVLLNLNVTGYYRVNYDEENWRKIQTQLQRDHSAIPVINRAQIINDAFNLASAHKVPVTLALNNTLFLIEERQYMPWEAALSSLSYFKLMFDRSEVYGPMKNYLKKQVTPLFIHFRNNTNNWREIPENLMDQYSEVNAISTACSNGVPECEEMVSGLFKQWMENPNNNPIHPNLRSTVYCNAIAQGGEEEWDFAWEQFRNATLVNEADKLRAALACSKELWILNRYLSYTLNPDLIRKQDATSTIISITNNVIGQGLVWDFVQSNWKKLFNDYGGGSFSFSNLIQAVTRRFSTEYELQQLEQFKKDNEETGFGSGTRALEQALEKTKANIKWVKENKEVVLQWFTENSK

IC50 (Aminopeptidase N) [µM]	IC50 (Cytosol aminopeptidase) [µM]	IC50 [1] [µM]	IC50 [2] [µM]	inhibition [5] [%]	Structure (SMILES)	Ki (Aminopeptidase N) [µM]	inhibition [3]	Stability [4]
110	> 1000	> 1000	15		NC1CCc2ccccc2C/C1=N/O (configuration not stated)			
> 1000	> 1000	> 1000	> 1000		NC1Cc2ccccc2CCC1=O (configuration not stated)			
310	> 100		350		NC1CCCCCC1=O (configuration not stated) [2-AMINOCYCLOHEPTANONE HYDROCHLORIDE]			
	> 1000		> 1000		N[C@H]1CCc2ccccc2C[C@H]1O (relative stereo)			
			0.0016		CC(C)C[C@H](NC(=O)[C@@H](O)[C@H](N)Cc1ccccc1)C(=O)O [UBENIMEX]			
	> 1000	> 1000	150		NC1C(=O)Cc2ccccc21 (configuration not stated)			
		> 1000	130	60	NC1Cc2ccccc2CC1=O (configuration not stated)		inactive	

Structure (SMILES)	IC50 (Aminopeptidase N) [µM]	IC50 (Cytosol aminopeptidase) [µM]	IC50 [1] [µM]	IC50 [2] [µM]	inhibition [5] [%]	Ki (Aminopeptidase N) [µM]	inhibition [3]	Stability [4]
Cl.NC1CCc2ccccc2CC1=O (configuration not stated)		> 1000	> 1000	900		1	60%	Stable
